Assay outcomes (PubChem BioAssay)
Apaf1 inhib: inhibitors of human Apaf-1 apoptosome, primary screen, biochemical, DEVD-Rh110 fluorescence, uHTS. 330,000 tested, 0.71% active. reconstituted apoptosome caspase-3 activity. inhibition, % at 20 µM. AID 489030, 2010. Apoptotic protease-activating factor 1 (Homo sapiens), O14727; active means inhibition of at least 40% at 20 µM;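 further: plate controls were DMSO wells for no effect and DEVD-CHO caspase inhibitor wells for full effect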
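Material: reconstituted apoptosome with Apaf-1, cytochrome c, caspase-9, procaspase-3, dATP. Technique: Rh110 fluorescence intensity. Buffer or medium: pH 7.5 Hepes buffer with CHAPS, BSA, DTT. Times: 30 min plus 50 min, RT.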
GSTO1 inh: inhibitors of recombinant GSTO1, primary screen, counter-screen for RBBP9 inhibitor project, biochemical, fluorescence polarization; Glutathione S-transferase omega-1 (Homo sapiens), P78417; activity-based probe fluorescence polarization; inhibition, % at 5.96 µM; 300,000 tested, 1.1% active; AID 1974, 2009;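 active means inhibition above the campaign mean inhibition plus 3 SD, cut at about 35% in these data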;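 further: 0% = GSTO1-1 with DMSO and 100% = wells lacking GSTO1-1 enzyme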
PAD4 FP inh: human PAD4 inhibitors, primary screen, biochemical, fluorescence polarization, 1536-well format; 330,000 tested, 0.41% active; Protein-arginine deiminase type-4 (Homo sapiens), Q9UM07; inhibition, % at 6.36 µM; recombinant PAD4, RCA probe fluorescence polarization; AID 485272, 2010;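 active means percent inhibition above a cutoff equal to the mean of all tested compounds plus 3 SD, cut at about 15% in these data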;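 further: 0% = PAD4 with RCA probe and DMSO and 100% = probe without PAD4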
Target sequence (Q9UM07 whole entry, looked up): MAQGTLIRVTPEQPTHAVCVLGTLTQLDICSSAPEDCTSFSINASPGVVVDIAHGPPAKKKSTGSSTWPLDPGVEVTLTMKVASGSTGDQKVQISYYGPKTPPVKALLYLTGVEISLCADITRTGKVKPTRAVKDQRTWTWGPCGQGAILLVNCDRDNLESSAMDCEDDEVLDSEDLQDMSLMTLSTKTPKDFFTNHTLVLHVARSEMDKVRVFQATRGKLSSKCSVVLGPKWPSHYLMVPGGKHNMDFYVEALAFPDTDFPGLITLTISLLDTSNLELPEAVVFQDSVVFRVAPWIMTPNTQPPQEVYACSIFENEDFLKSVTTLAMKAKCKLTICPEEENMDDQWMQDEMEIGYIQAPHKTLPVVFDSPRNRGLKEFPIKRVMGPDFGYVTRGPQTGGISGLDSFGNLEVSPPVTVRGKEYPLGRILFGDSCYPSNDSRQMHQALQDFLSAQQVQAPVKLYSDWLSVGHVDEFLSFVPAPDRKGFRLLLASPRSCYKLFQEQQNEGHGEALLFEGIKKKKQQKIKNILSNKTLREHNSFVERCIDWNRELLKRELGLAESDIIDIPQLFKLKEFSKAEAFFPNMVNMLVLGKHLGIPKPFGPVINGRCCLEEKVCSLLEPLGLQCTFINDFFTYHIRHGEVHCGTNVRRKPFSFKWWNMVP
TDP2 inh: human TDP2 enzyme inhibitors, primary screen, biochemical, epi absorbance, recombinant enzyme. Tyrosyl-DNA phosphodiesterase 2 (Homo sapiens), O95551. T5PNP hydrolysis, p-nitrophenol absorbance 415 nm. inhibition, % at 12.8 µM. 370,000 tested, 0.34% active. AID 720702, 2013;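 active means inhibition above the mean of all tested compounds plus 3 SD, set per campaign, cut at about 25% in these data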;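 further: 0% = DMSO with enzyme and 100% = buffer with substrate but no TDP2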
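Material: recombinant human TDP2; quantity: TDP2 enzyme at 120 nM final; medium: Tris-HCl pH 7.5 with MgCl2; compound: single concentration, 12.8 µM nominal, with 1% DMSO; incubation: 2 h enzyme incubation at 37 °C; signal: epi absorbance; measure: percent inhibition; benchmarks: high control without enzyme, low control DMSO plus TDP2; repeats: singlicate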
CTSL1 counter: Fasciola hepatica cathepsin L1 inhibitors, primary screen, counter-screen for PFM18AAP inhibitor project, biochemical, QFRET, fluorogenic peptide substrate. recombinant F. hepatica cathepsin L1, Z-Leu-Arg-MCA fluorescence. inhibition, % at 5.96 µM. 300,000 tested, 0.49% active. AID 1906, 2009;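 active means inhibition above the mean of all tested compounds plus 3 SD, set per screening campaign, cut at about 17% in these data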;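 further: 0% = plate median of test compound wells and 100% = 1 µM Z-Phe-Ala-diazomethylketone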
TDP2 inh conf: human TDP2 enzyme inhibitors, retest, confirmation, biochemical, epi absorbance, recombinant enzyme | shares compounds with TDP2 inh | absorbance read-out | inhibition, % at 12.8 µM | 1,100 tested, 22% active | AID 743263, 2014; in the data active means inhibition above about 25%;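 further: 0% = vehicle with enzyme and 100% = no enzyme buffer only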
* marks the source's active call; other numbers are inactive results; nt = no result shown. A selection: hits, their analogues and other compounds. The true share with any hit is near 1.8%.

SMILES	Apaf1 inhib	GSTO1 inh	PAD4 FP inh	TDP2 inh	CTSL1 counter	TDP2 inh conf
CCOC(=O)c1c2c(n(Cc3ccccc3)c1C)C(=O)C(=O)c1ccccc1-2	nt	nt	nt	51*	nt	73*
COc1ccc(-c2nnc(SCC(=O)NN=C(C)c3cccc4ccccc34)n2-c2ccccc2)cc1	nt	nt	nt	-4	nt	nt
Nc1c(S(=O)(=O)c2cccs2)c2nc3ccccc3nc2n1Cc1ccccc1	27	-7	-6	44*	3	4
Cn1c(COc2ccccc2O)[n+](C)c2ccccc21	-1	-3	1	-16	-6	nt
COC(=O)CC[C@@H](/C=C/C(=O)OC(C)(C)C)Sc1ccc(C(C)(C)C)cc1	nt	nt	nt	7	nt	nt
O=C1Nc2cc(S(=O)(=O)N3CCCC3)ccc2N2CCCC12 (stereo not given)	21	-2	-8	6	9	nt
CC1=CC2(O)OCCN(CCO)C2=CC1=O (stereo not given)	-17	23	-2	32*	-5	9
COC(=O)C[C@@H]1CC[C@H]2[C@H](COc3ccc(NC(=O)Nc4cccc(C#N)c4)cc3C(=O)N2C)O1	nt	nt	nt	6	nt	nt
COc1ccc2nc(/N=C\N(C)C)sc2c1	-5	6	1	4	2	nt
CCOc1ccccc1NC(=O)c1cc2c(C)nn(-c3ccccc3)c2s1	nt	nt	nt	-1	nt	nt
O=[N+]([O-])c1ccc(O)c(C=Nc2ccc3c(c2)OCCO3)c1	15	0	-6	10	1	nt
COC(=O)CC#C[C@H](C)[C@@H](NS(C)(=O)=O)C(C)(C)COCc1ccccc1	nt	nt	nt	-5	nt	nt
Cc1ccccc1OCCC(=O)OCC(=O)c1c(N)n(CC(C)C)c(=O)n(C)c1=O	6	0	-3	29*	-7	6
COCCn1cnc2c1c(=O)n(CC(=O)NC(=O)NC(C)(C)C)c(=O)n2Cc1ccccc1	nt	nt	nt	39*	nt	2
CC(C)[C@H]1Cn2nnc(-c3ccccc3)c2Cn2c3ccccc3c(=O)n21	nt	nt	nt	-7	nt	nt
Cc1ccc(/C([O-])=C(/C(=S)NCc2ccccc2)[n+]2cccc(CO)c2)cc1[N+](=O)[O-]	nt	nt	nt	26*	nt	1
Cc1ccc(CN2CCSCC2)cc1	-20	-2	-3	26*	-5	8
Cc1nnc(N2C(=O)C(=O)/C(=C(/O)c3ccc4c(c3)CC(C)O4)C2c2ccccc2F)s1 (stereo not given)	-1	-4	-2	37*	0	-5
CCOC(=O)C1CCN(CC(=O)N2C(C)CCCC2C)CC1 (stereo not given)	-21	5	-2	27*	-1	1
N#CC1=C2SCN(Cc3ccccc3)CN2C(=O)CC1c1ccc2c(c1)OCO2 (stereo not given)	7	9	4	6	-2	nt
CN1C(=O)c2cccc3c(Cl)ccc(c23)C1=O	-10	5	3	3	0	nt
NC(=O)c1c(NC(=O)c2cccc(N3C(=O)CCC3=O)c2)sc2c1CCCCC2	-3	3	-1	3	2	nt
O=C1NC(=O)/C(=C/c2ccc(-c3cc(C(=O)O)ccc3Cl)o2)S1	16	-72	-6	32*	1	16
c1coc(-c2nc3c4ccccc4ccn3c2Cc2ccsc2)c1	nt	nt	nt	-8	nt	nt
COc1ccc(-n2nc3c(N4CCC(C(=O)NCCc5ccccc5C)CC4)nnc(C)c3c2C)cc1	23	0	0	nt	-3	nt
SMILES	Apaf1 inhib	GSTO1 inh	PAD4 FP inh	TDP2 inh	CTSL1 counter	TDP2 inh conf
CS(=O)(=O)c1nc(S(=O)(=O)c2ccc(Cl)cc2)c(NCCCN2CCOCC2)s1	-4	5	2	27*	2	1
N/C(=N\N=Cc1ccc2c(c1)OCO2)NN=Cc1ccc2c(c1)OCO2	nt	nt	nt	44*	nt	-7
O=C(c1nc2ccccn2c1CNCCCn1cccn1)N1CCCC1	-1	-5	1	28*	-3	-8
Cc1sc2ncnc(N(C)CCc3ccccn3)c2c1C	7	-1	5	26*	-4	10
COc1ccc(NC(=O)C(c2ccccn2)N(C(C)=O)c2ccc(C)cc2)cc1 (stereo not given)	-415	9	-5	-3	1	nt
COc1ccc2nc(/N=C/c3c(C)[nH]n(-c4ccc(C)cc4)c3=O)sc2c1	14	17	-13	31*	2	14
COc1cc(CN2CC(C)OC(C)C2)cc(OC)c1 (stereo not given)	-20	5	-4	24*	-1	4
CCC(CO)Oc1cc(NC(=O)c2cccc(OC)c2)c2ncn(C(C)C)c2c1 (stereo not given)	19	nt	-1	26*	nt	31*
Cc1cc(C)n(C)c(=O)c1C#N	-3	2	3	12	3	nt
CCOC(=O)[C@]12CCCC=C1N(CCCOC)C(=O)[C@@H]2CC(=O)NCc1cccc2ccccc12	nt	nt	nt	-2	nt	nt
COc1ccc(N(C(=O)c2ccco2)C(C(=O)NC2CCCCC2)c2cccs2)cc1OC (stereo not given)	2	0	-5	4	0	nt
CCN(CC)S(=O)(=O)c1ccc(N2CCN(S(=O)(=O)c3ccccc3)CC2)nc1	7	nt	nt	25*	nt	2
CCc1ccc(CN(C)Cc2nc(-c3cccc(Cl)c3)no2)nc1	9	5	2	28*	-3	4
C[C@@H]1CN(C(=O)OC(C)(C)C)CCN1c1ccc(N2CCN(Cc3ccccc3)[C@@H](C)C2)c(C#N)c1	nt	nt	nt	-5	nt	nt
COc1ccc(CNCCCC(=O)Nc2c(Cl)ccc(C)c2Cl)cc1OC	1	2	-1	29*	0	8
CCOC(=O)C1Nc2ccc(C(F)(F)F)cc2C2c3ccccc3CC12 (stereo not given)	29	4	3	18	9	nt
CC(CN1CCN(Cc2ccccc2)CC1)c1ccccc1 (stereo not given)	-5	3	-2	26*	-5	10
COC(=O)[C@]12C[C@H](CC(=O)NCc3cccs3)C(=O)N(Cc3cccc4ccccc34)C1=C[C@H](C1CCCC1)O[C@@H]2C	nt	nt	nt	-6	nt	nt
Cc1c(N)cc(N)cc1C(=O)O	-11	11	-10	31*	0	6
Cc1cc(/C=N/n2cnnc2)c(C)n1-c1ccc(Cl)cc1	2	5	-2	-10	-1	nt
COc1ccc(S(=O)(=O)N2CCC(C(=O)NCc3ccncc3)CC2)cc1	-11	2	-1	26*	2	1
Cc1cc(-c2cc(NC(=O)Cc3c[nH]c4ccccc34)ccc2N(C)c2cccnc2)ccc1F	nt	nt	nt	-3	nt	nt
COC(=O)C1CN(Cc2ccc(OC)cc2)CCS(=O)(=O)N1Cc1ccc(Cl)cc1 (stereo not given)	nt	nt	nt	-10	nt	nt
CCS(=O)(=O)c1nc(S(=O)(=O)c2ccc(Cl)cc2)c(NCCCN2CCOCC2)s1	-2	3	-2	5	3	nt
